S1P4 antag – human S1P4 receptor antagonism; O95977; inhibition, % at 4.98 µM; AID 1510; 0.26% of 220,000 active; S1P4-expressing cells, antagonist mode, reporter read-out; in the data active means inhibition above about 29%;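 further: 0% = wells stimulated with agonist and 100% = vehicle wells without agonist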
NPY1 pot ag – potentiates or activates human NPY-Y1 receptor | P25929 | NPY-Y1 expressing cells, potentiator/agonist activation | activation, % at 3.6 µM | 0.37% of 220,000 active | AID 1304; in the data active means activation above about 33%, passing the limit was not always enough;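 further: cells stimulated with NPY at EC10 then isoproterenol at EC100; 0% = low agonist plus stimulus and 100% = saturating agonist plus stimulus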
NPY-Y1 antag – blocks the human neuropeptide Y Y1 receptor. P25929. HEK293-CNG Y1 cells, membrane potential fluorescence; NPY at EC95, then isoproterenol. inhibition, % at 3.6 µM. 1% of 200,000 active. AID 1040;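 active means inhibition above the campaign mean inhibition of all tested compounds plus 3 SD, cut at about 20% in these data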;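 further: 0% = DMSO wells given NPY plus isoproterenol and 100% = isoproterenol alone without NPY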
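Assay system: HEK293 Y1/CNG channel cell line; Doses: single compound dose of 3.6 µM, 0.4% DMSO; Timing: dye 3 h, compound 60 min room temperature, stimulation 45 min; Technique: Membrane-potential fluorescent dye readout; Measure: % inhibition of NPY effect.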
NPY-Y2 antag – NPY-Y2 (human) receptor antagonism | NPY-Y2 expressing cells, antagonist mode | inhibition, % at 2.7 µM | P49146 | 0.99% of 140,000 active | AID 793; in the data active means inhibition above about 17%;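 further: 0% = vehicle with agonist challenge and 100% = reference antagonist with challenge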
Target sequence (P49146 whole entry, looked up): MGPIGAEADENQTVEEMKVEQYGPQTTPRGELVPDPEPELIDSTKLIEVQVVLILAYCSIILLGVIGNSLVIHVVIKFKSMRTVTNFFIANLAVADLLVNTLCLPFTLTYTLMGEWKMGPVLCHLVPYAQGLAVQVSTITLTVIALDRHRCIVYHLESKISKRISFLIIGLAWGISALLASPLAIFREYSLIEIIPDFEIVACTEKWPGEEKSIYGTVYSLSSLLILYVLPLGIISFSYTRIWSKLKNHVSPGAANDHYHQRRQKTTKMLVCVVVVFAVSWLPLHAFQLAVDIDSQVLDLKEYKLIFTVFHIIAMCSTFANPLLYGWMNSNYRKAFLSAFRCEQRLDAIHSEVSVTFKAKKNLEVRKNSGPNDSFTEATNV
S1P4 agonist – agonists of human S1P4 receptor. O95977. S1P4-expressing cell line, agonist reporter assay. activation, % at 4.98 µM. 0.35% of 220,000 active. AID 1509; in the data active means activation above about 11%;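 further: 0% = DMSO vehicle and 100% = reference agonist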
NPY-Y2 PAM-ag – human NPY-Y2 potentiation or agonism, primary screen; cells expressing NPY-Y2, potentiator/agonist read-out; activation, % at 3.6 µM; 0.45% of 220,000 active; in the data active means activation above about 27%;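 further: cells stimulated with NPY near EC25 plus isoproterenol at EC100; 0% = vehicle plus submaximal agonist and 100% = vehicle plus saturating agonist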
* marks the source's active call; other numbers are inactive results; . = no result given. Shown are actives, neighbours in structure and some others; about 2.4% of the full set was active somewhere.

SMILES | S1P4 antag | NPY1 pot ag | NPY-Y1 antag | NPY-Y2 antag | S1P4 agonist | NPY-Y2 PAM-ag
COCCNCC(O)CON=C1c2ccccc2-c2ccccc21 (centres undefined) | -2 | 101* | -5 | . | -2 | 92*
CCCCOC(=O)c1cc(C)nc2ccc(Br)cc12 | 2 | 101* | 7 | 4 | 0 | 31*
O=C(N/C(=C/c1cccc(Br)c1)c1nc(=S)[nH][nH]1)c1ccccc1 | -3 | 51* | -13 | -3 | 4 | 25*
COc1ccccc1N1CCN(C(c2ccc(F)cc2)c2nnnn2C(C)C)CC1 (centres undefined) | -5 | -13 | 24* | 18* | -3 | 4
O=C(N/N=C/c1ccncc1)c1ccccc1OCc1ccc(Br)cc1 | 7 | -117 | 32* | 43* | 0 | -54
COc1ccc(S(=O)(=O)N2CCCCCC2)cc1N | -40 | -6 | 3 | . | -2 | 4
Cc1nc2ccc(S(=O)(=O)NC(C(=O)Nc3nccs3)C(C)C)cc2s1 (centres undefined) | -6 | 11 | -2 | 8 | 0 | 6
CCN(CC)c1ccc(C2=NNC(=O)CC2C)cc1[N+](=O)[O-] (centres undefined) | -12 | -85 | 64* | 71* | -1 | -45
Cn1ncc(Cl)c1C(=O)Nc1cccnc1 | -14 | 43* | -2 | 5 | 0 | -4
O=C(Nc1scc(-c2ccccc2)c1C(=O)O)c1ccco1 | -22 | -38 | 10 | 6 | -2 | -11
COc1cc(/C=C2\C(=O)N(c3ccc(NC(C)=O)cc3)N=C2c2ccccc2)ccc1O | 8 | -7 | -5 | . | -2 | -3
CCOC(=O)N1CCN(C(=O)c2cc(-c3ccc(OCC)cc3)nc3ccccc23)CC1 | -6 | 4 | 3 | 5 | 0 | 3
COc1cccc(-n2nc(C(=O)Nc3ccc4c(c3)OCO4)c3ccccc3c2=O)c1 | 4 | -19 | 6 | 3 | 2 | -6
Cn1nnc2c[n+](CC(=O)c3ccc4ccccc4c3)cc(Br)c21 | 8 | 47* | . | . | 0 | 57*
Cc1cc(C)nc(NC(=O)c2ccc(C)c([N+](=O)[O-])c2)n1 | -21 | 4 | 7 | 1 | 3 | -9
CCN(CC)C(=S)NC(=O)Cc1ccccc1 | -4 | 9 | 5 | . | -1 | 13
Cc1c(C(=O)N/N=C/c2cccnc2)sc(=S)n1C | -10 | 57* | 8 | 1 | 0 | 54*
Cc1ccc(C(=O)NC(=S)Nc2ccc3c(c2)OCCO3)c(C)c1 | -5 | -17 | 22* | 8 | 0 | -23
O=C(CSc1nnnn1-c1ccc(F)cc1)NCc1cccs1 | -4 | 18 | 2 | . | 1 | -8
O=C(O)C1(P(=O)(c2ccc(Cl)cc2)c2ccc(Cl)cc2)CC1 | -2 | -2 | -5 | . | 1 | 13
CCOc1ccc2c(c1)-c1c(ssc1=S)C(C)(C)N2 | -1 | 44* | -14 | -10 | 2 | 45*
COc1ccc(C2(C)NC(=O)N(CC(=O)Nc3ccc(-c4nc5ccc(C)cc5s4)cc3)C2=O)cc1 (centres undefined) | -1 | 39* | -12 | . | -1 | 56*
O=C(O)c1ccc(NC(=S)NC(=O)c2cccc(COc3ccccc3)c2)cc1 | 6 | -15 | 3 | . | 0 | 0
CCCCCCNC(=O)c1cc(-c2ccco2)nc2ccccc12 | -20 | -149 | 57* | 66* | -1 | -123
CCCCCc1ccc(OCCC[n+]2ccccc2)c(CCCCC)c1 | -42 | -47 | . | . | -2 | -67
SMILES | S1P4 antag | NPY1 pot ag | NPY-Y1 antag | NPY-Y2 antag | S1P4 agonist | NPY-Y2 PAM-ag
COc1ccc(-c2cc(C(F)(F)F)nc(S(=O)(=O)CCCC(=O)Nc3cccnc3Cl)n2)cc1OC | 29* | -24 | 14 | . | 0 | -19
CC1CC(C)CN(CCOc2ccccc2-c2ccccc2)C1 (centres undefined) | -11 | -23 | 34* | 30* | 2 | -9
Cc1nn(C(C)(C)C)c(OC(=O)c2ccc3c(c2)OCO3)c1Sc1ccccc1 | 13 | -33 | 48* | 29* | 0 | -26
Cc1ccc(NC(=O)COC(=O)C2(c3ccc(Cl)cc3)CCCC2)cc1 | 4 | 21 | 0 | 4 | 0 | -2
CCOC(=O)N1CCN(S(=O)(=O)c2ccc(OCC(=O)OC)c(C)c2)CC1 | -14 | 36 | -3 | 1 | 1 | 8
CN=Cc1nc(-c2ccccc2)oc1O | -15 | -28 | 5 | 1 | 1 | 9
CCOC(=O)c1c(CSc2ccccc2)n(C)c2cc(Br)c(O)c(CN(C)C)c12 | -8 | -76 | . | . | 2 | -62
O=C(NNc1ccccc1[N+](=O)[O-])Nc1cccc(Cl)c1 | -17 | 13 | . | . | 0 | 16
Cc1ccc(C(=O)c2cc3c(cc2[N+](=O)[O-])OCCO3)cc1 | -21 | -17 | 3 | . | 1 | 6
COC(=O)c1c(CSc2ccc(C)c(C)c2)noc1C(=O)NCc1ccc(OC)cc1 | -14 | -15 | 23* | 22* | -1 | -35
CCCSC1=C(C#N)C2(CCCCC2)C(C#N)=C(N)N1 | -4 | 53* | -13 | . | -1 | 32*
COc1cc(-c2cn(S(=O)(=O)c3cccc4nsnc34)nc2N)cc(OC)c1OC | 4 | -26 | 23* | 18* | 0 | -9
O=c1[nH]c2c(Br)cnc([N+](=O)[O-])c2[nH]1 | -2 | -13 | . | . | 1 | 4
COc1ccc(N2CCN(c3oc(COc4ccccc4Cl)nc3C#N)CC2)cc1 | -7 | -22 | 42* | 25* | 1 | -25
O=C(NCC1CCCO1)c1cc(-c2ccco2)nc2ccccc12 (centres undefined) | -7 | 6 | 9 | -2 | 1 | 1
Cc1ccc(NC(=O)CNC2CCS(=O)(=O)C2)cc1C (centres undefined) | -3 | 4 | 3 | . | -1 | 13
Cc1cc(NC(=O)c2ccc(F)cc2F)n(-c2nc3ccccc3[nH]2)n1 | -4 | 0 | -3 | 1 | 1 | -9
O=C(c1cccs1)N(Cc1ccco1)c1nc(-c2ccc(F)cc2)cs1 | 7 | 1 | 14 | 18* | 1 | 8
CCC(c1nnnn1Cc1ccc(F)cc1)N1CCN(C2CCCCC2)CC1 (centres undefined) | -7 | -14 | 39* | 37* | 2 | -15
CCCCn1c(=N)n(CC(O)COc2ccccc2)c2ccccc21 (centres undefined) | 4 | -58 | 34* | 26* | 0 | -60

Compound activity from PubChem BioAssay.
